# Screening results deposited in PubChem BioAssay by several laboratories.
# Compounds with a hit are over-represented: about 2.6% of the library has one in this group of screens.
# Rce1 inhib: yeast Ras-converting enzyme inhibition | Q03530 | yeast membranes, quenched prenylated peptide cleavage fluorescence | calls only | 290,000 tested, 0.27% active | AID 2563;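 active = fall in fluorescence gain of 50% or more versus controls, with final raw signal at or below 3038400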;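 note: plate controls were neutral control wells for no effect and wells lacking membranes for full effect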
# VLA-4 inh: inhibition in a human VLA-4 binding assay; 330,000 tested, 0.2% active; P13612; VLA-4 expressing cells, ligand binding flow cytometry; inhibition, % (about 7 µM as worked out from the volumes in the protocol); in the data active = inhibition above about 50%
# Target sequence (P13612 whole entry, looked up): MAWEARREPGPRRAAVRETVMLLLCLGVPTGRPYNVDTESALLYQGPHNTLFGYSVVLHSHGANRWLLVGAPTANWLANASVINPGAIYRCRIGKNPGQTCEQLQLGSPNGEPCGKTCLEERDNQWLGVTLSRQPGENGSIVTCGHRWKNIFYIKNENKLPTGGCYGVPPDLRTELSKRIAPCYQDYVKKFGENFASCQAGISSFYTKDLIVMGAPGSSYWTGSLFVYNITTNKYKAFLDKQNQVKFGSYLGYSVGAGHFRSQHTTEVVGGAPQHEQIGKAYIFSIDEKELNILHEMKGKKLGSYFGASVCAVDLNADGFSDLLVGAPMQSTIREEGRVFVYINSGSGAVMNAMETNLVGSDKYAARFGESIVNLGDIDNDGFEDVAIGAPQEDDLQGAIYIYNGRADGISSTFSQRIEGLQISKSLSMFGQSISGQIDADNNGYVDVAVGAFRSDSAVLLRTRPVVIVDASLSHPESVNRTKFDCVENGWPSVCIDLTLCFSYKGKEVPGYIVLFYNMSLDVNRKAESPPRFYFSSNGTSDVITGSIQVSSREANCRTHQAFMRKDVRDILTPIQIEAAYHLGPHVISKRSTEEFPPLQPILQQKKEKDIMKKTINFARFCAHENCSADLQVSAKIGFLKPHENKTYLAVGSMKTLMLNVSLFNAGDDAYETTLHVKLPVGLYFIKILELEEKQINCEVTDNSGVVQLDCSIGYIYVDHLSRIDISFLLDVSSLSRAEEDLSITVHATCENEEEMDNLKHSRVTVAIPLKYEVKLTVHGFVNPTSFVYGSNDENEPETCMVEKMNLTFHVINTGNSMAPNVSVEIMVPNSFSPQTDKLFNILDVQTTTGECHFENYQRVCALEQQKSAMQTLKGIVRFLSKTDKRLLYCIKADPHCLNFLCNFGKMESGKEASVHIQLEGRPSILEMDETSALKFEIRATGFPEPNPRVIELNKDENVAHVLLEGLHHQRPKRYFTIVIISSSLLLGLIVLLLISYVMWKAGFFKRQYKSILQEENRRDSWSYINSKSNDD
# TAAR1 antag: human TAAR1 antagonism; AID 624466; Q96RJ0; inhibition, % at 3 µM; CHO RD-HGA16 TAAR1, Fluo-8 calcium fluorescence, antagonist; 360,000 tested, 1.5% active;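 active = inhibition above a per-plate cutoff, the mean inhibition of test compounds on that plate plus 3 SD, cut at about 49% in these data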;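 note: 0% = DMSO plus EC80 beta-PEA response and 100% = DMSO alone without agonist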
#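 test system = CHO RD-HGA16 cells bearing hTAAR1 | replication = singlicate | controls = DMSO-only wells and EC80 β-PEA-stimulated wells | reagent = EC80 β-phenethylamine stimulus | read-out basis = percent inhibition of PEA-evoked calcium signal, max/basal emission ratio | schedule = seeding 17-24 h prior, 75-min 37 °C, 30-min RT dye loading | signal = kinetic Fluo-8 calcium fluorescence measurement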
# Platelet DG rel: modulates dense granule release in human platelets; 300,000 tested, 0.22% active; inhibition, %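 (compounds screened at 7.5 µM in platelet-rich plasma)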; human platelet-rich plasma, SFLLRN dense granule ATP release, luminescence;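 active = mean replicate score, as percent of positive control, at or above 50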
# TAAR1 ag: human TAAR1 agonism; Q96RJ0; CHO RD-HGA16 TAAR1, Fluo-8 calcium fluorescence; vehicle wells 0%, saturating PEA agonist 100%; activation, % at 3 µM; 360,000 tested, 0.99% active;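 active = activation above the mean activation of all test compounds in the run plus 3 SD, cut at about 38% in these data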
#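 Test system: RD-HGA16 (CHO) cells co-expressing Gα16 and hTAAR1; dosing: one-point dosing at 3 µM (nominal); timing: 17-24 h seeding, 75 min 37 °C dye, 30 min RT; signal: kinetic Fluo-8 calcium fluorescence; read-out basis: % activation relative to PEA EC100 response; controls: DMSO and PEA EC100; replicates: n 1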
# Active calls of the source: *; i = inactive; · = no result given; + = active, no number.
SMILES,Rce1 inhib,VLA-4 inh,TAAR1 antag,Platelet DG rel,TAAR1 ag
CS(=O)(=O)Cc1cccc(C(=O)NC2CCSc3ccccc32)c1 (centres undefined),i,-1,1,1,4
Nc1ccc(Cc2ccc(N)c(C(=O)O)c2)cc1C(=O)O,+,7,18,-2,6
CCC1Sc2ccc(S(=O)(=O)Nc3ccc(OC)cc3)cc2NC1=O (centres undefined),i,3,24,-19,56*
O=C(CNC(=O)c1ccccc1)c1ccccc1,i,10,10,5,5
CCN(CC)c1ccc(-c2sc(Nc3ccccc3)n[n+]2-c2ccc(F)cc2)cc1,i,i,24,8,49*
O=S(=O)(NCc1ccc2c(c1)OCO2)c1c(F)cc(F)cc1Br,i,5,8,1,2
Cc1ccc(/C=N/Nc2ccc(C(=O)O)cc2)s1,i,6,-27,83*,4
CC(C)(C)OC(=O)N1CCC(C(=O)Nc2cccc(C(=O)NCCCc3ccccc3)c2)CC1,·,·,48,·,19
O=C(O)c1ccc(-c2noc(-c3cccc(F)c3)n2)cc1,i,-12,5,40,5
COc1ccccc1N1C(=NC(=O)COc2ccccc2)SC2CS(=O)(=O)CC21 (centres undefined),i,9,-13,-4,2
CN(CCc1ccccn1)C(=O)CC1C(=O)NCCN1Cc1ccc(-c2ccccc2)cc1 (centres undefined),i,7,-15,-1,7
COc1ccc(CC(N)c2csc(Nc3ncccn3)n2)cc1 (centres undefined),·,·,0,·,2
COc1ccc(CNCc2cc(Cl)ccc2O)cc1,·,-4,13,·,34
C=CC[C@@H](CC(=O)N[C@H](CO)Cc1ccccc1)C(=O)N[C@H](COC(=O)[C@@H](CC=C)CC(=O)OC(C)(C)C)Cc1c[nH]c2ccccc12,·,1,65*,·,22
CON(C)C(=O)/C=C/CCCCNC(=O)OC(C)(C)C,·,3,-10,·,15
CCN1CCN(CCNC(=O)c2cc(Cl)c(NC(=O)C3=C(C)OCCS3)cc2OC)CC1,i,0,5,1,2
Cc1cccc(C)c1NC(=O)C1(C)CN(S(C)(=O)=O)CC(=O)N1Cc1ccco1 (centres undefined),·,·,-14,·,4
Cc1ccc(N2C(=O)c3ccccc3C2O)nc1 (centres undefined),i,-2,·,78*,·
O=S1(=O)C[C@H](N2CCN(CC3CC3)CC2)[C@@H](COCc2ccccc2)N1,·,·,5,·,0
Cc1ccc(Cl)c(NC(=O)CN2C(=O)C(C)N(c3ccc(F)cc3)C2=O)c1Cl (centres undefined),·,·,21,·,3
COc1ccc2ccccc2c1CNC(=O)CC1C(=O)NCCN1CC(C)C (centres undefined),i,-23,-20,-3,3
COc1ccc(COc2cc(-c3cccc(OC)c3)nc3ccc(NC(=O)c4ccc(OC)cc4)cc23)cc1,i,20,61*,0,10
COc1ccc(OC)c(C(=O)Nc2ccc3[nH]ccc3c2)c1,i,1,2,-9,1
CCOc1ccccc1C(=O)Nc1c[nH]c(=O)[nH]c1=O,i,10,1,88*,1
COc1ccc(NS(=O)(=O)c2ccc3oc(=O)c4[nH]c(=O)c(=O)n(C)c4c3c2)cc1,+,17,-18,3,6
SMILES,Rce1 inhib,VLA-4 inh,TAAR1 antag,Platelet DG rel,TAAR1 ag
CCC(=O)Nc1c2c(nn1-c1ccc(C)cc1)CS(=O)(=O)C2,i,-1,·,9,·
CC(OC(=O)c1ccc2c(=O)n3c(nc2c1)CCC3)C(=O)NC1CCCCC1C (centres undefined),+,14,-5,0,0
COc1cc(OC)c(NC(=O)CCNS(=O)(=O)c2ccc3c(c2)CC(C)N3C(C)=O)cc1Cl (centres undefined),i,11,-17,1,3
Cc1cccc(-c2nnc(-c3cccc(NC(=O)Cc4cccs4)c3)o2)c1,i,7,74*,-1,11
O=C(Nc1cccn(Cc2ccc(F)cc2)c1=O)NC1CCCCC1,i,2,-8,-1,39*
O=C(Nc1ccccc1)c1nc[nH]c1C(=O)NCCNC(=O)c1[nH]cnc1C(=O)Nc1ccccc1,·,-30,56*,·,27
c1ccc2c(C[C@@H]3CNCCN3CC3CCCCC3)cccc2c1,i,6,-1,2,41*
Cc1ccc(S(=O)(=O)C=CS(=O)(=O)c2ccc(C)cc2)cc1,·,·,50*,·,28
COc1cccc(/C=N/Nc2nccnc2Cl)c1O,·,·,19,84*,0
Cc1[nH]c2ccccc2c1CCN(Cc1cccnc1)C(=S)NC(C)(C)C,i,10,3,2,2
COc1cccc(C(=O)COc2cccc(NC(=O)c3cccc([N+](=O)[O-])c3)c2)c1,·,-2,68*,·,17
COCCCNC(=O)CN(c1cc(OC)ccc1OC)S(=O)(=O)c1ccccc1,i,3,-1,0,5
Cc1ccc(S(=O)(=O)N2CCOC2CNC(=O)C(=O)NCCCc2ccccc2)cc1 (centres undefined),i,0,-23,2,11
COCCNC(=O)c1cccc2c(-c3ccnn3C)coc12,·,·,-13,·,3
CCOC(=O)C1=C(COC(=O)/C=C/c2cc(OC)c(OC)c(OC)c2)NC(=O)NC1C (centres undefined),i,-3,36,24,7
COc1ccccc1C(CC(=O)c1ccccc1)C(=O)c1ccccc1 (centres undefined),·,·,73*,·,6
Cc1ccc(NC(=O)Nc2ccc3c(c2)N(C)C(=O)CS3)cc1C,i,-8,50*,0,6
CCN1C(=O)/C(=C/C=C2/SCCN2C)SC1=S,i,-14,7,14,39*
COc1cc2c(cc1OC)CN(CC(=O)Nc1ccccc1C(=O)NCc1ccccc1)CC2,i,-6,32,-1,6
CCCNC(=O)C1(C)CCCN(Cc2ccccc2C#N)C1 (centres undefined),·,·,11,·,0
O=C(CC1C(=O)NCCN1C(=O)c1ccccc1)Nc1cc(Cl)ccc1Cl (centres undefined),i,4,-12,-8,6
CC(C)(C)NCCC(O)c1cc(C(F)(F)F)nc2c(C(F)(F)F)cccc12 (centres undefined),·,·,15,·,38*
